From ChEMBL document CHEMBL2331456, “Isobutylhydroxyamides from the pericarp of Nepalese Zanthoxylum armatum inhibit NF1-defective tumor cell line growth” (J Nat Prod, 2013)
Activity calls are given as the source filed them. The calls are words filed in the database; no cut-off is given here.

Legend:
[1] = Cytotoxicity against mouse Nf1-/-;Trp53-/- KR158 cells assessed as cell viability at 2 ug/ml after 2 days by red luminescence assay relative to control; format: cell-based; conditions: read-out: Activity
In short: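 Nf1−/−;Trp53−/− KR158 mouse astrocytoma cells carry a CMV-promoter luciferase that gives red luminescence in all living cells. Cells were plated at 1000 cells/well and allowed to attach (≥4 h), then compounds were added. Luminescence was read with ChromoGlo reagent 2 d later. Loss of viability compares treated cells in growth media with […].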

NCI60 = assay: Cytotoxicity against human NCI60 cells at 10 uM; format: functional, cell-based
[2] = Growth inhibition of mouse Nf1-/-;Trp53-/- KR158 cells assessed as green luminescence at 2 ug/ml after 2 days; format: functional; conditions: KR158, 48 h, read-out: GI
In short: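 KR158 Nf1−/−;Trp53−/− astrocytoma cells carry a human E2F1-promoter luciferase that gives green luminescence only in actively dividing cells. Cells were seeded at 1000 cells/well, and compounds were added after ≥4 h attachment. Green luminescence was read with ChromoGlo reagent after 2 d. Growth inhibition compares treated cells with vehicle-treated cells, both in growth media.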

SMILES	viability at 48 h, 2 ug/ml [1] [%]	Activity (NCI60)	inhibition of growth at 2 µg/mL [2] [%]
CC(C)(O)CNC(=O)/C=C/CCC(=O)O [TIMURAMIDE D]	70	inactive	42
C[C@@H](O)[C@H](O)/C=C/C=C\CC/C=C/C(=O)NCC(C)(C)O	66	–	56
C/C=C/C=C/C=C/CC/C=C/C(=O)NCC(C)(C)O	56	–	65
C[C@H](O)[C@H](O)/C=C/C=C\CC/C=C/C(=O)NCC(C)(C)O	79	–	31
C/C=C/C=C/C=C\CC/C=C/C(=O)NCC(C)(C)O	106	–	53
CC(=O)/C=C/C=C/C(O)CC/C=C/C(=O)NCC(C)(C)O (stereo not drawn)	75	–	52
CC(O)/C=C/C=C/C(O)CC/C=C/C(=O)NCC(C)(C)O (stereo not drawn)	67	–	41
CC(C)(O)CNC(=O)/C=C/CC/C=C\C=C\C(=O)O [TIMURAMIDE C]	66	inactive	47
C[C@H]1C=C[C@@H](/C=C\CC/C=C/C(=O)NCC(C)(C)O)OO1 [TIMURAMIDE A]	97	inactive	38
C[C@H]1C=C[C@@H](/C=C/CC/C=C/C(=O)NCC(C)(C)O)OO1 [TIMURAMIDE B]	65	–	13
